Source: ChEMBL document CHEMBL4725263, “Discovery of potential dual-target prodrugs of HIV-1 reverse transcriptase and nucleocapsid protein 7” (Bioorg Med Chem Lett, 2020)

Key:
[1] = (§1) Inhibition of reverse transcriptase/nucleocapsid protein 7 in wild type HIV1 3B infected in human MT4 cells assessed as protection against virus-induced cytopathic effect incubated for 5 days by MTT assay; type: cell-based; conditions: Human immunodeficiency virus 1, 3B, MT4, 120 h
How it was run: (§2)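 MT-4 cells infected with HIV-1 IIIB (wild type) or RES056 (K103N/Y181C RT double mutant); 5-day incubation; viability by MTT. EC50 is the concentration giving 50% protection against virus-induced cytotoxicity. CC50 is the concentration cutting viability of mock-infected cultures by 50%. SI is CC50/EC50. Fold resistance is EC50 mutant/EC50 wild type.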

[2] = Inhibition of nucleocapsid protein 7/reverse transcriptase K103N/Y181C double mutant in HIV1 RES056 infected in human MT4 cells assessed as protection against virus-induced cytopathic effect incubated for 5 days by MTT assay; type: cell-based; conditions: Human immunodeficiency virus 1, RES056, MT4, 120 h; how it was run: as §2
[3] = Cytotoxicity in mock-infected human MT4 assessed as reduction in cell viability incubated for 5 days by MTT assay; type: cell-based; conditions: mock-infected MT4 cells, time 5 day
How it was run: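 Mock-infected MT-4 cultures were run alongside the HIV-1 IIIB and RES056 (K103N/Y181C) protection assays and incubated for 5 days. Viability was read by MTT. CC50 is the concentration that cuts viability of the mock-infected cultures by 50%.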

[4] = as §1, with “Selectivity index, ratio of CC50 for cytotoxicity in mock-infected human MT4 cells assessed as reduction in cell viability incubated for 5 days by MTT to EC50 for inhibition” for “Inhibition”; type: toxicity, cell-based; conditions: time 5 day, read-out: Ratio CC50/EC50; how it was run: as §2
[5] = Selectivity index, ratio of CC50 for cytotoxicity in mock-infected human MT4 cells assessed as reduction in cell viability incubated for 5 days by MTT to EC50 for inhibition of reverse transcriptase K103N/Y181C double mutant/nucleocapsid protein 7 in HIV1 RES056 infected in human MT4 cells assessed as protection against virus-induced cytopathic effect incubated for 5 days by MTT assay; type: toxicity, cell-based; conditions: time 5 day, read-out: Ratio CC50/EC50; how it was run: as §2
[6] = Inhibition of reverse transcriptase/nucleocapsid protein 7 in wild type HIV1 NL4-3 infected in human TZM-bl cells assessed as protection against virus-induced cytopathic effect incubated for 5 days by MTT assay; type: cell-based; conditions: Human immunodeficiency virus 1, NL4-3, TZM-bl, 120 h
[7] = Cytotoxicity in human TZM assessed as reduction in cell viability incubated for 5 days by MTT assay; type: cell-based; conditions: TZM cells, time 5 day
How it was run: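 Uninfected TZM-bl cells were exposed to compound in parallel with the HIV-1 NL4-3 antiviral assay. CC50 is the concentration that cuts viability by 50%. Each compound was run in at least triplicate, and values were averaged from at least four independent experiments.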

[8] = Selectivity index, ratio of CC50 for cytotoxicity in human TZM-bl assessed as reduction in cell viability incubated for 5 days by MTT to EC50 for inhibition of reverse transcriptase/nucleocapsid protein 7 in wild type HIV1 NL4-3 infected in human TZM-bl cells assessed as protection against virus-induced cytopathic effect incubated for 5 days by MTT assay; type: toxicity, cell-based; conditions: time 5 day, read-out: Ratio CC50/EC50
[9] = tested on: Human immunodeficiency virus 1; experiment: Fold resistance, ratio of EC50 for inhibition of reverse transcriptase K103N/Y181C double mutant/nucleocapsid protein 7 in HIV1 RES056 infected in human MT4 cells assessed as protection against virus-induced cytopathic effect incubated for 5 days by MTT assay to EC50 for reverse transcriptase/nucleocapsid protein 7 in wild type HIV1 3B infected in human MT4 cells assessed as protection against virus-induced cytopathic effect incubated for 5 days by MTT assay; type: cell-based; conditions: time 5.0 day; how it was run: as §2
[10] = Prodrug conversion in human plasma assessed as […] measured after 10 mins at 37 degree C by LC-MS/MS analysis; type: ADME, cell-free
How it was run: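 Prodrug incubated in human plasma (pH 7.4 ± 0.1) at 37 °C for 1 h. Remaining prodrug and formed MT and AZT measured by LC-MS/MS, in triplicate at each time point. Decrease in prodrug plotted against MT formed over the first 10 min with a linear fit.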

[11] = Prodrug conversion in human plasma assessed as enzyme-mediated drug hydrolysis measured after 10 mins at 37 degree C by LC-MS/MS analysis

Row | SMILES | EC50 [1] [nM] | EC50 [2] [nM] | CC50 at 120 h [3] [nM] | selectivity ratio at 120 h [4] | selectivity ratio at 120 h [5] | EC50 [6] [nM] | CC50 at 120 h [7] [nM] | selectivity ratio at 120 h [8] | Ratio EC50 [9] | Drug metabolism [10] | Drug metabolism [11] [%]
1 | Cc1cn([C@H]2C[C@H](N=[N+]=[N-])[C@@H](CO)O2)c(=O)[nH]c1=O [ZIDOVUDINE] | 11 | 1200 | > 7480 | > 645 | > 6.25 | 16 | > 374 | > 23.4 | – | – | –
2 | NC(=O)CCNC(=O)c1ccccc1S | 5260 | 7940 | 332000 | 63 | 41.9 | 2360 | 82500 | > 34.9 | 1.5 | – | –
3 | Cc1cn([C@H]2C[C@H](N=[N+]=[N-])[C@@H](COC(=O)CCCC(=O)OCSc3ccccc3C(=O)NCCC(N)=O)O2)c(=O)[nH]c1=O | – | – | > 202000 | – | – | – | > 1620 | – | – | – | –
4 | Cc1cn([C@H]2C[C@H](N=[N+]=[N-])[C@@H](COC(=O)CCCCC(=O)OCSc3ccccc3CNCCC(N)=O)O2)c(=O)[nH]c1=O | 42 | 1330 | > 198000 | > 4660 | > 149 | 308 | > 1580 | > 4.76 | 31.6 | Metabolite_Detected | 100
5 | Cc1cn([C@H]2C[C@H](N=[N+]=[N-])[C@@H](COC(=O)CC(C)CC(=O)OCSc3ccccc3C(=O)NCCC(N)=O)O2)c(=O)[nH]c1=O (stereo partly specified) | – | – | > 198000 | – | – | – | > 1580 | – | – | – | –
6 | Cc1cn([C@H]2C[C@H](N=[N+]=[N-])[C@@H](COC(=O)CC(C)(C)CC(=O)OCSc3ccccc3C(=O)NCCC(N)=O)O2)c(=O)[nH]c1=O | – | – | > 194000 | – | – | – | > 1550 | – | – | – | –
7 | Cc1cn([C@H]2C[C@H](N=[N+]=[N-])[C@@H](COC(=O)CCC(=O)OCSc3ccccc3C(=O)NCCC(N)=O)O2)c(=O)[nH]c1=O | – | – | 124000 | – | – | – | > 1660 | – | – | – | –
